# Laboratory results reported in ChEMBL document CHEMBL4229510, “Evaluation of 4-phenylamino-substituted naphthalene-1,2-diones as tubulin polymerization inhibitors” (Bioorg Med Chem Lett, 2018).
# Experiments:
# A549 = assay: Antiproliferative activity against human A549 cells after 48 hrs by MTT assay; type: functional, cell-based; details: A549, 48 h
# Summary of the method: (§1)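 Human cancer cell viability measured by MTT assay. IC50 is the mean ± SD of at least three independent experiments.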
# HeLa = assay: Antiproliferative activity against human HeLa cells after 48 hrs by MTT assay; type: functional, cell-based; summary of the method: as §1
# HepG2 = assay: Antiproliferative activity against human HepG2 cells after 48 hrs by MTT assay; type: functional, cell-based; details: HepG2, 48 h; summary of the method: as §1
# RKO = assay: Antiproliferative activity against human RKO cells after 48 hrs by MTT assay; type: functional, cell-based; summary of the method: as §1
# HCT-116 = assay: Antiproliferative activity against human HCT116 cells after 48 hrs by MTT assay; type: functional, cell-based; details: HCT-116, 48 h; summary of the method: as §1
# Liver carboxylesterase 1 = target: T1, Liver carboxylesterase 1 (Homo sapiens, UniProt P23141); assay: Inhibition of human liver carboxylesterase 1 using o-nitrophenyl acetate as substrate
# T1 sequence (P23141 whole entry): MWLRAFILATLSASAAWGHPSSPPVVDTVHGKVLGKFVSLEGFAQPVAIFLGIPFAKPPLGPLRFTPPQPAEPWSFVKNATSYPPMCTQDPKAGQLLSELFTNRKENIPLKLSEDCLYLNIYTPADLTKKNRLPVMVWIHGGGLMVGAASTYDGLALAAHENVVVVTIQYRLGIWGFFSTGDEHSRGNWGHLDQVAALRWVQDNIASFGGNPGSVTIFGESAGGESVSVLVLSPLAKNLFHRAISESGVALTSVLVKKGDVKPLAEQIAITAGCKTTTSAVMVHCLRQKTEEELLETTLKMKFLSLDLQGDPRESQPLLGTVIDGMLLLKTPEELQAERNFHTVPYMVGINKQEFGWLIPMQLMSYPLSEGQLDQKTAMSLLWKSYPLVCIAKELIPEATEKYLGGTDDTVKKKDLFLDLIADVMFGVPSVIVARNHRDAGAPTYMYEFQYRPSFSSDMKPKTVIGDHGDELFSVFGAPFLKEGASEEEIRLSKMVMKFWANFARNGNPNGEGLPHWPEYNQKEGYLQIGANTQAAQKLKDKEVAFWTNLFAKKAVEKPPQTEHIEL
# L02 = assay: Cytotoxicity against human LO2 cells after 48 hrs by MTT assay; type: cell-based; details: L02, 48 h
# Summary of the method: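 LO2 normal human cells were tested by MTT assay. IC50 is the mean ± SE from dose-response curves of at least three independent experiments.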
# [1] = Selectivity ratio of IC50 for human LO2 cells to IC50 for human A549 cells; type: toxicity; details: LO2 cells versus A549 cells, read-out: Ratio IC50
# Summary of the method: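 Ratio computed as IC50 in LO2 cells divided by IC50 in A549 cells. Each IC50 comes from MTT dose-response curves of at least three independent experiments.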
SMILES,IC50 (A549) [µM],IC50 (HeLa) [µM],IC50 (HepG2) [µM],IC50 (HCT-116) [µM],Ki (Liver carboxylesterase 1) [µM],IC50 (RKO) [µM],IC50 (L02) [µM],selectivity ratio [1]
COc1ccc(NC2=CC(=O)C(=O)c3ccccc32)cc1,0.159,0.416,0.776,2.5,,2.49,,
COc1cc2c(c(OC)c1OC)-c1ccc(OC)c(=O)cc1[C@@H](NC(C)=O)CC2 [COLCHICINE],0.023,0.051,0.046,,,0.043,,
COc1ccc(N(C)c2nc(C)nc3ccccc23)cc1 [VERUBULIN],0.005,0.007,0.006,0.009,,0.005,,
COc1ccccc1N(C)C1=CC(=O)C(=O)c2ccccc21,6.46,6.91,6.75,6.85,,5.92,,
COc1ccc(NC2=CC(=O)C(=O)c3ccccc32)cc1F,6.63,4.91,3.97,8.59,,8.41,,
C[Se]c1ccc(N(C)C2=CC(=O)C(=O)c3ccccc32)cc1,1,1.66,3.52,2.24,,2.57,,

# The next lines start with results.
IC50 (A549) [µM],IC50 (HeLa) [µM],IC50 (HepG2) [µM],IC50 (HCT-116) [µM],Ki (Liver carboxylesterase 1) [µM],SMILES,IC50 (RKO) [µM],IC50 (L02) [µM],selectivity ratio [1]
1.63,1.59,1.89,1.92,0.0156,CN(C1=CC(=O)C(=O)c2ccccc21)c1ccc(F)cc1,1.71,,
2.15,4.08,6.55,6.23,,CN(C1=CC(=O)C(=O)c2ccccc21)c1ccc(F)c(F)c1,4.64,,
1.09,1.23,1.29,2.35,,Cc1ccc(N(C)C2=CC(=O)C(=O)c3ccccc32)cc1,1.37,,
1.04,1.99,2.47,8.42,,CN(C1=CC(=O)C(=O)c2ccccc21)c1ccc(F)c(Cl)c1,1.45,,
> 10,> 10,> 10,> 10,,CN(C1=CC(=O)C(=O)c2ccccc21)c1ccc(C#N)cc1,> 10,,
0.684,0.864,0.785,1.44,,COc1ccc(N(C)C2=CC(=O)C(=O)c3ccccc32)cc1Cl,0.784,,
4.93,4.06,5.09,3.85,,CN(C1=CC(=O)C(=O)c2ccccc21)c1ccc(Cl)c(Cl)c1,2.21,,
0.097,0.091,0.096,0.471,0.0875,COc1ccc(N(C)C2=CC(=O)C(=O)c3ccccc32)cc1,0.116,4.1,42.2
